# Bioassay records from PubChem BioAssay.
# A selection: hits, their analogues and other compounds. The true share with any hit is near 3.3%.
# SENP1 inh – SENP1 (human) catalytic domain inhibition; 360,000 compounds, 0.21% hits; inhibition, % at 10 µM; Q9P0U3; AID 624204; recombinant SENP1 catalytic domain, CyPet-SUMO1-YPet FRET cleavage;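 active means inhibition at least 30% at 10 µM, raw YFP signal under a set limit, fluorescence ratio 0.5 to 1.5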;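 further: 0% = enzyme with DMSO and 100% = no enzyme wells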
#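 System: Recombinant human SENP1 catalytic domain, His6-tagged | Incubation: Enzyme reaction for 50 min at room temperature, dark | Medium: Tris pH 8 with BME, BSA, NP40 and catalase | Also added: 25 nM SUMO1 FRET substrate | Compound: 10 µM single point, 0.5% DMSO | Measured by: FRET fluorescence in CFP and YFP emission channels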
# SENP6 block – SENP6 protease inhibition. Q9GZR1. Recombinant SENP6 catalytic domain, aminoluciferin luminescence. inhibition, % at 10 µM. 330,000 compounds, 1.8% hits;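 active means inhibition above about 50% at the single tested dose, limit read from the data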;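 further: plate controls were DMSO wells with enzyme for no effect and DMSO wells lacking enzyme for full effect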
# SENP8 block-1 – inhibitors of human SENP8 protease. Q96LD8. inhibition, % at 20 µM. AID 602440. 360,000 compounds, 0.64% hits. recombinant SENP8, Nedd8 substrate fluorescence; in the data active means inhibition mostly above about 40%, no sharp cut-off; inactive means mostly below about 27%
# Target sequence (Q96LD8 whole entry, looked up): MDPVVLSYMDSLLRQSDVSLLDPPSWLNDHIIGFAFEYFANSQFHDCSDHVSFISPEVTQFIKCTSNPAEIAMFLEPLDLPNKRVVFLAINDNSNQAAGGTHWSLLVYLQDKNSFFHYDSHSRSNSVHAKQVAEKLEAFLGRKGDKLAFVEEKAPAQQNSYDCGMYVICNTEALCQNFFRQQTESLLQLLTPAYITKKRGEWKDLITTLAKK
# SENP8 block-2 – inhibitors of human SENP8 protease; Q96LD8; purified SENP8, Z-RLRGG-aminoluciferin cleavage, luminescence; inhibition, % at 10 µM; 330,000 compounds, 1.2% hits; AID 2540; in the data active means inhibition above about 50%
# CendR NRP1 mod – modulators of CendR peptide binding to human neuropilin-1; FAM-RPARPAR peptide binding to NRP-1, fluorescence polarization; inhibition, % at 25 µM; 360,000 compounds, 0.85% hits; AID 602438;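 active means inhibition or corrected inhibition above about 18%, plus a signal ratio from 0.5 to 1.5, limit read from the data, passing the limit was not always enough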
# SENP7 block – blocks the human protease SENP7; Q9BQF6; recombinant SENP7, Z-RLRGG-aminoluciferin luminescence, 40 min; inhibition, % at 5 µM; 330,000 compounds, 1.5% hits;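 active means inhibition above about 50% at the single test dose, limit read from the data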;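 further: plate controls were DMSO with enzyme for no effect and no enzyme buffer wells for full effect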
# Target sequence (Q9BQF6 706-1050 limits assumed): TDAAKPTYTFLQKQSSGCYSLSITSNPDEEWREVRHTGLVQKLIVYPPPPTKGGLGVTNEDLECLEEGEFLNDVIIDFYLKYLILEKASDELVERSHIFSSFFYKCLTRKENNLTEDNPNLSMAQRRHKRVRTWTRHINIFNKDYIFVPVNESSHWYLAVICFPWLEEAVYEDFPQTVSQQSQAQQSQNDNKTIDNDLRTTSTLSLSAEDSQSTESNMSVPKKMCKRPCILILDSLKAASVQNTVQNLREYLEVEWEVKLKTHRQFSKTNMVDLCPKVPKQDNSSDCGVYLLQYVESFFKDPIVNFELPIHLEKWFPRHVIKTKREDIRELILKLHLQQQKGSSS
# * marks the source's active call; other numbers are inactive results; x = no result given.
SMILES,SENP1 inh,SENP6 block,SENP8 block-1,SENP8 block-2,CendR NRP1 mod,SENP7 block
CCCCCCCCCCOC(=O)Cn1c(COc2ccc(Cl)cc2)[n+](C)c2ccccc21,1,-28,30,-16,20*,0
O=c1[nH]c(Nc2ccccn2)cc2ccccc12,-69,91*,-499,87*,45*,93*
Cc1ccc(CNC(=O)c2ccc3c(=O)[nH]c4c(C(=O)NCC5CCCO5)sc(=S)n4c3c2)cc1 (stereo unspecified),39*,-6,28,-4,-41,-3
COc1ccccc1C(=O)NNC(=O)c1ccccc1Br,1,-22,2,1,0,12
Cn1c(Cc2ccccc2)nnc1SCC(=O)NC1CC1,1,-16,10,-4,-5,5
COc1ccc(Cl)cc1N=Cc1c(O)cc(C)oc1=O,-3,-17,-43,2,-22,3
CCN(CC)CCOc1c(Br)ccc2c1sc1nc3n(c(=O)c12)CCC3,-2,-14,-5,6,0,-3
O=C(/C=C/c1ccccc1)c1c[nH]c2ccccc12,0,58*,9,38,-63,84*
C#CCOCCOCCOCCNc1nc(N2CCN(C(=O)CCCCCCCCCCNC(=O)[C@H](CO)n3cc(CCCSC)nn3)CC2)nc(N2CCN(C(=O)CCCCCCCCCCNC(=O)[C@H](CCCCN)n3cc(CCO)nn3)CC2)n1,-1,-14,10,-9,10,3
CC(=NOC(=O)C1CCCCC1)c1nccs1,8,x,9,x,-7,x
Cc1ccccc1NC(=O)c1sc2nc(N3CCOCC3)c3c(c2c1N)CCCC3,-37,7,-378,2,33*,17
Cc1ccc(/C=N/NC(=O)c2nnn(-c3nonc3N)c2C)o1,-2,3,-15,9,20*,0
O=C(/C=C/Nc1ccc(S(=O)(=O)Nc2ncccn2)cc1)c1cccs1,-34,5,-453,-3,-17,5
COc1ccc(NC(=O)Nc2ccc(Br)cn2)cc1OC,0,-2,17,5,47*,10
CC(C)CN1C(=O)C(=O)N(CC(=O)NCCCc2ccccc2)C1=O,1,x,19,x,9,x
Cc1noc(C)c1NC(=O)N(C)C[C@H]1Oc2c(NC(=O)NC(C)C)cccc2C(=O)N([C@H](C)CO)C[C@@H]1C,2,8,10,5,25*,4
CC1(Cc2ccc3c(c2)OCO3)C(=O)Nc2c(Cl)ccc(Cl)c21 (stereo unspecified),-1,x,10,x,-10,x
C=C(C)Cn1c(SCC(=O)O)nnc1-c1ccccc1,2,-13,9,4,28*,4
CCCC(=O)Nn1cnc2c(c1=O)C1(CCCC1)Cc1ccccc1-2,1,2,10,5,25*,5
O=C(NCc1cccnc1)[C@@H]1CC=C[C@@H]2CCN(Cc3ccccc3)C(=O)[C@@H]21,3,-10,-11,-6,32*,-3
Cc1ccnc(NC(=O)COc2ccc3oc4c(c3c2)CCCC4)c1,-1,11,4,-17,44*,-14
CCCS(=O)(=O)NC(=O)C1(C)CCCN(C(=O)c2c(-c3ccccc3)noc2C)C1 (stereo unspecified),1,x,16,x,3,x
Cc1cc(C(=O)OCC(=O)Nc2cccc(S(=O)(=O)N(C)C)c2)c(C)o1,2,-16,18,-3,24*,8
O=C1C(=O)c2c(ccc3ccccc23)-c2ccccc21,-2,x,99*,x,20,x
COC(=O)C1(NC(=O)CNC(=O)OCc2ccccc2)CCCC1,-2,x,21,x,13,x
SMILES,SENP1 inh,SENP6 block,SENP8 block-1,SENP8 block-2,CendR NRP1 mod,SENP7 block
CCn1c(CCn2c3ccccc3c3ccccc32)n[nH]c1=S,2,-14,15,-9,40*,2
CCO[C@@H]1OC(C(=O)NCc2ccccc2)=C[C@H](c2ccc(Br)cc2)[C@H]1CCCO,1,-9,22,-15,24*,-6
COc1ccc(NC(=O)Nc2ccc([N+](=O)[O-])cc2)cn1,-7,-26,15,-10,24,-3
Nc1[nH]c(C(=O)c2ccccc2)c(-c2cccnc2)c1C(=O)NC1CCCCC1,0,x,12,x,-17,x
COc1ccc(C(=O)Nc2ccc(C(=O)OCC(=O)c3cccc4ccccc34)cc2)cc1,0,1,5,-7,32*,0
CCCN1CCCc2cc(CN)ccc21,-26,43,-339,18,25*,-3
CCOC(=O)c1sc(-c2ccc(F)cc2)cc1N,3,11,-228,-15,4,1
O=C(N=Nc1c(O)[nH]c2ccccc12)c1ccc2c(c1)OCO2,2,66*,26,46,-5,91*
Cc1ccc(C)c2[nH]c(=O)c(C(c3nnnn3Cc3ccccc3)N3CCc4ccccc4C3)cc12 (stereo unspecified),-35,66*,-32,34,-30,46
Cc1nn(-c2ccccc2)c(Cl)c1/C=N/Nc1nc2ccccc2[nH]1,0,52*,9,16,-2,85*
O=c1c2cc(Cl)ccc2nc(-c2ccc(Cl)c(Cl)c2)n1O,5,59*,-19,15,-15,9
CN(C)/C(=N\S(=O)(=O)c1ccccc1)c1ccccc1,2,-17,0,7,27*,6
CN1C(=O)[C@H]2[C@@H](/C=C/c3ccccc3)N3C(=O)CN(Cc4ccccn4)C(=O)[C@@]3(Cc3ccccc3)[C@H]2C1=O,6,-5,2,-1,29*,14
Cc1ccccc1NC(=O)Cc1nc(COC(=O)Cc2cccc(C(F)(F)F)c2)cs1,-24,x,10,x,-11,x
CC(C)C(=O)NC(c1ccccc1)c1cc([N+](=O)[O-])c2cccnc2c1O (stereo unspecified),-2,8,32,-3,0,2
COc1ccc2[nH]c(C(=O)Nc3ccc(C)c(F)c3)cc2c1,1,-36,-282,-3,8,1
O=C(O)CCN1C(=O)/C(=C\c2ccncc2)SC1=S,3,13,14,13,11,-1
COc1cccc(C(C)(O)c2nc(-c3cc(F)cc(F)c3)cs2)c1 (stereo unspecified),1,x,11,x,-6,x
COCCNC(=O)C(OC(=O)c1ccco1)c1ccc(OC)cc1 (stereo unspecified),0,x,11,x,-3,x
CCOC(=O)c1ccc(N2CCN(C(=O)c3ccccc3)CC2)c(NC(=O)c2ccco2)c1,-1,5,-2,0,31*,3
CNC[C@@H]1OCc2ccccc2-c2c(n(C)c3ccccc23)C(=O)N([C@H](C)CO)C[C@@H]1C,0,x,7,x,1,x
